Reference: ChEMBL document CHEMBL4043235, “Design, semisynthesis and potent cytotoxic activity of novel 10-fluorocamptothecin derivatives” (Bioorg Med Chem Lett, 2017)
pIC50: −log10 of the molar value.

Columns and labels:
Format in all cases: functional, cell-based
MCF7 = assay: Cytotoxicity against human MCF7 cells after 72 hrs by SRB assay; conditions: MCF7, 72 h
Method in brief: (§1)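 Cells seeded at 3–5 × 10^3 per well in RPMI-1640 with 10% FBS holding various sample concentrations. Exposure 72 h. Attached cells fixed with cold 50% trichloroacetic acid for 30 min, then stained with 0.04% SRB for 30 min. Bound dye solubilized in 10 mM Tris-base, absorbance read at 515 nm. Three or more experiments; IC50 given as mean with standard deviation.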

KB = assay: Cytotoxicity against human KB cells after 72 hrs by SRB assay; method in brief: as §1
MDA-MB-231 = assay: Cytotoxicity against human MDA-MB-231 cells after 72 hrs by SRB assay; conditions: MDA-MB-231, 72 h; method in brief: as §1
A549 = assay: Cytotoxicity against human A549 cells after 72 hrs by SRB assay; conditions: A549, 72 h; method in brief: as §1
[1] = Cytotoxicity against human KBVIN cells after 72 hrs by SRB assay; method in brief: as §1

SMILES	pIC50 (MCF7)	pIC50 (KB)	pIC50 (MDA-MB-231)	pIC50 (A549)	pIC50 [1]
CCc1c2c(nc3ccc(F)cc13)-c1cc3c(c(=O)n1C2)COC(=O)[C@]3(O)CC	7.11	7.16	6.50	8.00	7.17
CCc1c2c(nc3ccc(F)cc13)-c1cc3c(c(=O)n1C2)COC(=O)[C@@]3(CC)OC(=O)CN/C(Cc1ccc(OC)cc1)=N/S(=O)(=O)c1ccc(C)cc1	7.09	7.33	6.62	8.06	7.00
CC[C@@]1(O)C(=O)OCc2c1cc1n(c2=O)Cc2cc3cc(F)ccc3nc2-1	6.37	6.73	6.24	7.23	5.53
CC[C@@]1(OC(=O)CN/C(Cc2ccc(OC)cc2)=N/S(=O)(=O)c2ccc(C)cc2)C(=O)OCc2c1cc1n(c2=O)Cc2cc3cc(F)ccc3nc2-1	6.19	6.55	6.22	7.21	6.30
CCc1c2c(nc3ccc(OC(=O)N4CCC(N5CCCCC5)CC4)cc13)-c1cc3c(c(=O)n1C2)COC(=O)[C@]3(O)CC [IRINOTECAN]	–	5.10	4.81	–	< 4.70
CC[C@@]1(O)C(=O)OCc2c1cc1n(c2=O)Cc2cc3c(CN(C)C)c(O)ccc3nc2-1 [TOPOTECAN]	6.18	6.99	6.11	6.95	–
